Source: ChEMBL document CHEMBL1142646, “Tetrahydroisoquinoline 1-carboxamides as growth hormone secretagogues” (Bioorg Med Chem Lett, 2005)

Key:
[1] = molecular target: T1, Growth hormone secretagogue receptor type 1 (Homo sapiens, UniProt Q92847); assay: In vitro effective concentration against human growth hormone secretagogues; format: functional
Method in brief: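 Cell-based FLIPR functional assay in H4 glioma cells in which expression of the endogenous human GHS receptor is enhanced by RAGE-activation. Agonism is read as intracellular calcium mobilization with a calcium-sensitive fluorescent probe, and EC50 is derived from the response.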

[2] = molecular target: T1, Growth hormone secretagogue receptor type 1; assay: Maximum intrinsic activity against human growth hormone secretagogues at a concentration of 10 uM; format: functional
[3] = system: Rattus norvegicus; assay: Percent of plasma growth hormone increase at an IV dose of 5.23 lmol/kg; format: functional
Method in brief: (§1)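 Anesthetized rats (treatment stabilizes baseline plasma GH near 60 ng/mL) were given drug or vehicle (10% ethanol, 0.09% saline V/V) IV at 10 mL/kg, five rats per group. Blood was drawn from the abdominal aorta 15 min later for plasma GH. The result is expressed as % increase over the vehicle group, or as rats exceeding a 100% increase.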

[4] = molecular target: T1, Growth hormone secretagogue receptor type 1; assay: In vitro effective concentration against human growth hormone secretagogues
[5] = organism: Rattus norvegicus; assay: Number of rats with greater than 100% GH increase over the controlgroup, there are five rats in both control and compound treated groups.; format: functional; method in brief: as §1
[6] = organism: Rattus norvegicus; assay: Number of rats with greater than 100% growth hormone increase over the control group, there are five rats in both control and compound treated groups; format: functional; method in brief: as §1
[7] = molecular target: T1, Growth hormone secretagogue receptor type 1; assay: In vivo effective concentration against human growth hormone secretagogues; format: functional, organism-based, Rattus norvegicus

T1 sequence (Q92847 whole entry): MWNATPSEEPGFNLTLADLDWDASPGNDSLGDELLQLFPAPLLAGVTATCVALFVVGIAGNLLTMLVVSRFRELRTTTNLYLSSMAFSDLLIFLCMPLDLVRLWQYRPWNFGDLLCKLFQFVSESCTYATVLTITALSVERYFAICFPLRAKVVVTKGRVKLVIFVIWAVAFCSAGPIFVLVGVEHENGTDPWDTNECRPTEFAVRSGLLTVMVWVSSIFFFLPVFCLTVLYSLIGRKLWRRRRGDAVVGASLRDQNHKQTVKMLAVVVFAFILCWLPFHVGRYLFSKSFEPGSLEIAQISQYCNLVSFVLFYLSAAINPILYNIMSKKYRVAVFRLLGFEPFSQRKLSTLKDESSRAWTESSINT

EC50 [1] [nM] | SMILES | further results
2.3 | CC(C)N(CCNC(=O)C1c2ccc(Oc3ccc(C(F)(F)F)cc3)cc2CCN1C(=O)OC(C)(C)C)C(C)C (configuration not stated) | –
3.4 | CCCOC(=O)N1CCc2cc(OCc3ccccc3)ccc2C1C(=O)NCCN(C(C)C)C(C)C (configuration not stated) | –
43 | CC(C)N(CCNC(=O)C1c2ccc(OCc3ccccc3)cc2CCN1C(=O)Cc1ccccc1F)C(C)C (configuration not stated) | –
257 | CC(C)(CN)CNC(=O)C1c2ccc(OCc3ccccc3)cc2CCN1C(=O)OC(C)(C)C (configuration not stated) | –
21 | CC(C)N(CCNC(=O)C1c2ccc(OCc3ccccc3)cc2CCN1S(=O)(=O)N(C)C)C(C)C (configuration not stated) | –
27 | CC(C)N(CCNC(=O)C1c2ccc(OCc3ccccc3)cc2CCN1C(=O)OCc1ccccc1)C(C)C (configuration not stated) | –
0.49 | CC(C)N(CCNC(=O)C1c2ccc(Oc3ccccc3)cc2CCN1C(=O)OC(C)(C)C)C(C)C (stereo in doubt; 12a) | –
9.8 | CC(C)N(CCNC(=O)C1c2ccc(OCc3ccccc3)cc2CCN1C(=O)OC(C)(C)C#N)C(C)C (configuration not stated) | –
1.5 | CC(C)N(CCNC(=O)C1c2ccc(Oc3cccc(C(F)(F)F)c3)cc2CCN1C(=O)OC(C)(C)C)C(C)C (configuration not stated) | –
17.8 | CC(C)N(CCNC(=O)C1c2ccc(OCc3ccccc3)cc2CCN1C(=O)c1ccccc1F)C(C)C (configuration not stated) | –
0.73 | CC(C)N(CCNC(=O)C1c2ccc(Oc3ccc(Cl)cc3)cc2CCN1C(=O)OC(C)(C)C)C(C)C (configuration not stated) | –
0.49 | COc1ccc(Oc2ccc3c(c2)CCN(C(=O)OC(C)(C)C)C3C(=O)NCCN(C(C)C)C(C)C)cc1 (configuration not stated) | Increase [3]: 172%; EC50 [4]: 0.49 nM; Responder [5]: 4 rats
0.46 | CC(C)N(CCNC(=O)C1c2ccc(Oc3ccccc3)cc2CCN1C(=O)OC(C)(C)C)C(C)C (single isomer, unassigned; form 2) | Increase [3]: 1283%; Responder [6]: 5 rats; EC50 [7]: 0.46 nM
41 | CC(C)N(C)CCNC(=O)C1c2ccc(OCc3ccccc3)cc2CCN1C(=O)OC(C)(C)C (configuration not stated) | –
7.3 | CC(=O)c1ccccc1C(=O)N1CCc2cc(OCc3ccccc3)ccc2C1C(=O)NCCN(C(C)C)C(C)C (configuration not stated) | –
4.3 | CC(C)N(CCNC(=O)C1c2ccc(Oc3cccc(F)c3)cc2CCN1C(=O)OC(C)(C)C)C(C)C (configuration not stated) | –
26.7 | CC(C)N(CCNC(=O)C1c2ccc(OCc3ccccc3)cc2CCN1C(=O)CCc1ccccc1)C(C)C (configuration not stated) | –
4.9 | CC(C)N(CCNC(=O)C1c2ccc(OCc3ccccc3)cc2CCN1C(=O)OC1CCCCC1)C(C)C (configuration not stated) | –
13.1 | CC(C)N(CCNC(=O)C1c2ccc(OCc3ccccc3)cc2CCN1C(=O)CCCc1ccccc1)C(C)C (configuration not stated) | –
11.7 | CC(C)N(CCNC(=O)C1c2ccc(OCc3ccccc3)cc2CCN1C(=O)OC(C)(C)C)C(C)C (configuration not stated) | –
9.2 | CC(=O)C(C(=O)N1CCc2cc(OCc3ccccc3)ccc2C1C(=O)NCCN(C(C)C)C(C)C)c1ccccc1 (configuration not stated) | –
39 | CC(C)N(CCNC(=O)C1c2ccc(OCc3ccccc3)cc2CCN1C(=O)C(O)c1ccccc1)C(C)C (configuration not stated) | –
19.6 | CCN(CC)CCNC(=O)C1c2ccc(OCc3ccccc3)cc2CCN1C(=O)OC(C)(C)C (configuration not stated) | –

Continued, compound first:

SMILES | EC50 [1] [nM] | further results
CC(C)N(CCNC(=O)C1c2ccc(Oc3ccccc3)cc2CCN1C(=O)OC(C)(C)C)C(C)C (single isomer, unassigned; form 1) | 7.6 | –
COc1ccccc1CC(=O)N1CCc2cc(OCc3ccccc3)ccc2C1C(=O)NCCN(C(C)C)C(C)C (configuration not stated) | 2.1 | –
COc1ccc(CC(=O)N2CCc3cc(OCc4ccccc4)ccc3C2C(=O)NCCN(C(C)C)C(C)C)cc1 (configuration not stated) | 45 | –
CN(C)CCNC(=O)C1c2ccc(OCc3ccccc3)cc2CCN1C(=O)OC(C)(C)C (configuration not stated) | – | Activity [2]: 46%
CC(=O)NC(C(=O)N1CCc2cc(OCc3ccccc3)ccc2C1C(=O)NCCN(C(C)C)C(C)C)c1ccccc1 (configuration not stated) | 19.7 | –
CC(C)N(CCNC(=O)C1c2ccc(OCc3ccccc3)cc2CCN1C(=O)c1ccccc1)C(C)C (configuration not stated) | 7.6 | –
CCOc1ccccc1C(=O)N1CCc2cc(OCc3ccccc3)ccc2C1C(=O)NCCN(C(C)C)C(C)C (configuration not stated) | – | Activity [2]: 30%
CC(C(=O)N1CCc2cc(OCc3ccccc3)ccc2C1C(=O)NCCN(C(C)C)C(C)C)c1ccccc1 (configuration not stated) | 3.4 | –
COC(=O)C(C)(C)OC(=O)N1CCc2cc(OCc3ccccc3)ccc2C1C(=O)NCCN(C(C)C)C(C)C (configuration not stated) | 1.5 | Increase [3]: 746%; EC50 [4]: 1.5 nM; Responder [5]: 5 rats
CC(C)N(CCNC(=O)C1c2ccc(OCc3ccccc3)cc2CCN1C(=O)C(C)(C)C)C(C)C (configuration not stated) | – | Activity [2]: 50%
COc1cccc(Oc2ccc3c(c2)CCN(C(=O)OC(C)(C)C)C3C(=O)NCCN(C(C)C)C(C)C)c1 (configuration not stated) | 0.46 | –
CC(=O)Nc1cccc(Oc2ccc3c(c2)CCN(C(=O)OC(C)(C)C)C3C(=O)NCCN(C(C)C)C(C)C)c1 (configuration not stated) | 12 | –
CC(C)N(CCNC(=O)C1c2ccc(OCc3ccccc3)cc2CCN1C(=O)OC(C)(C)C(=O)N(C)C)C(C)C (configuration not stated) | 0.85 | –
CC(C)N(CCNC(=O)C1c2ccc(OCc3ccccc3)cc2CCN1C(=O)Oc1ccccc1)C(C)C (configuration not stated) | – | Activity [2]: < 5%
CC(=O)N1CCc2cc(OCc3ccccc3)ccc2C1C(=O)NCCN(C(C)C)C(C)C (configuration not stated) | 257 | –
COc1cccc(CC(=O)N2CCc3cc(OCc4ccccc4)ccc3C2C(=O)NCCN(C(C)C)C(C)C)c1 (configuration not stated) | 6.4 | –

SMILES | EC50 [1] [nM] | further results
CC(C)N(CCNC(=O)C1c2ccc(OCc3ccccc3)cc2CCN1S(C)(=O)=O)C(C)C (configuration not stated) | – | Activity [2]: 47%
CC(C)N(CCNC(=O)C1c2ccc(OCc3ccccc3)cc2CCN1C(=O)N(C)C)C(C)C (configuration not stated) | 190 | –
CC(C)(N)CNC(=O)C1c2ccc(OCc3ccccc3)cc2CCN1C(=O)OC(C)(C)C (configuration not stated) | – | Activity [2]: 47%
CC(C)N(CCNC(=O)C1c2ccc(OCc3ccccc3)cc2CCN1C(=O)NC(C)(C)C)C(C)C (configuration not stated) | 14.4 | –
CC(C)N(CCNC(=O)C1c2ccc(Oc3cccc([N+](=O)[O-])c3)cc2CCN1C(=O)OC(C)(C)C)C(C)C (configuration not stated) | 0.66 | –
CC(C)N(CCNC(=O)C1c2ccc(OCc3ccccc3)cc2CCN1C(=O)Cc1ccccc1)C(C)C (configuration not stated) | 9 | –
CC(=O)C(C)(C)OC(=O)N1CCc2cc(OCc3ccccc3)ccc2C1C(=O)NCCN(C(C)C)C(C)C (configuration not stated) | 2 | Increases [3]: 666%; EC50 [4]: 2 nM; Responder [5]: 5 rats
CC(C)N(CCNC(=O)C1c2ccc(Oc3ccc(C=O)cc3)cc2CCN1C(=O)OC(C)(C)C)C(C)C (configuration not stated) | 1.4 | –
CC(C)N(CCNC(=O)C1c2ccc(OCc3ccccc3)cc2CCN1S(=O)(=O)Cc1ccccc1)C(C)C (configuration not stated) | 7.3 | –
CC(C)N(CCNC(=O)C1c2ccc(OCc3ccccc3)cc2CCN1C(=O)Nc1ccccc1)C(C)C (configuration not stated) | – | Activity [2]: 43%
CC(C)NCCNC(=O)C1c2ccc(OCc3ccccc3)cc2CCN1C(=O)OC(C)(C)C (configuration not stated) | 219 | –
CC(C)N(CCNC(=O)C1c2ccc(OCc3ccccc3)cc2CCN1S(=O)(=O)c1ccccc1)C(C)C (configuration not stated) | 21 | –
CSc1ccc(Oc2ccc3c(c2)CCN(C(=O)OC(C)(C)C)C3C(=O)NCCN(C(C)C)C(C)C)cc1 (configuration not stated) | 2.4 | –
CC(C)N(CCNC(=O)C1c2ccc(OCc3ccccc3)cc2CCN1C(=O)CC(C)(C)C)C(C)C (configuration not stated) | 20.9 | –
CC(C)N(CCNC(=O)C1c2ccc(OCc3ccccc3)cc2CCN1C(=O)C(CO)c1ccccc1)C(C)C (configuration not stated) | 5.6 | –
CCCCS(=O)(=O)N1CCc2cc(OCc3ccccc3)ccc2C1C(=O)NCCN(C(C)C)C(C)C (configuration not stated) | – | Activity [2]: 50%
